# Measured values from different studies.
# Protocols differ between the studies behind these lines.
# Target: Prostaglandin G/H synthase 2 (PTGS2, Homo sapiens, UniProt P35354)
# Observed: enzyme activity
# Action: inhibitor
# Sequence (P35354 18-604, as in one of the studies): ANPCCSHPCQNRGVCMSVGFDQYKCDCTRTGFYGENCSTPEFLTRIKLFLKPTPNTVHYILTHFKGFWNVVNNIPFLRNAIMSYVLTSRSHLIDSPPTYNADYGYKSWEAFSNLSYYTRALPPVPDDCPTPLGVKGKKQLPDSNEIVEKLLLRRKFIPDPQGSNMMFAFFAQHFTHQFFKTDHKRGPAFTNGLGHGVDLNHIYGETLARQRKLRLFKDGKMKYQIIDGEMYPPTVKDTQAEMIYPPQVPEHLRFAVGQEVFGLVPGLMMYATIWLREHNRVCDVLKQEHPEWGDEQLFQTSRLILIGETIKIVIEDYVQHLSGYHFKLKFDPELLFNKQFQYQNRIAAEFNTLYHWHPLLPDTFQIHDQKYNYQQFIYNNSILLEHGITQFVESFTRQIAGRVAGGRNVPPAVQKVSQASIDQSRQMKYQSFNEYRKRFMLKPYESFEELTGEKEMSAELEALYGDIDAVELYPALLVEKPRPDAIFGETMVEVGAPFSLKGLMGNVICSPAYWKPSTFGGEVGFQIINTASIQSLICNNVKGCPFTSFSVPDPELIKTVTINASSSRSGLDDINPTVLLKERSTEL
SMILES,IC50
Cc1ccc(S(=O)(=O)NNC(=O)COC(=O)c2ccccc2Nc2cccc(C(F)(F)F)c2)cc1,9 µM
O=C(Nc1ccc(-c2ccccc2)cc1)c1cnn(-c2ccc([N+](=O)[O-])cc2)c1C(F)(F)F,6 µM
CC(=NNC(=O)c1cc(-c2ccccc2)n(-c2ccc(S(N)(=O)=O)cc2)n1)c1ccc(C)cc1,1.34 µM
COc1cc(NC(=O)c2cnn(-c3ccc([N+](=O)[O-])cc3)c2C(F)(F)F)cc(OC)c1,5.78 µM
Cc1ccc(S(=O)(=O)NNc2ccc([N+](=O)[O-])cc2[N+](=O)[O-])cc1,4.74 µM
O=C(COC(=O)c1ccccc1Nc1cccc(C(F)(F)F)c1)Nc1ccc(F)cc1,58 µM
Cc1ccc(S(=O)(=O)[N](Nc2ccc([N+](=O)[O-])cc2[N+](=O)[O-])[Sn]([Cl])[Cl])cc1,2.74 µM
NS(=O)(=O)c1ccc(-n2nc(C(=O)NN=Cc3cccnc3)cc2-c2ccccc2)cc1,3.93 µM
